# Test results: PubChem BioAssay
# Active and inactive are the calls of the source. Rule as the data show it, unless noted: active = inhibition above about 30%; inactive = the rest.
# Key:
# [1] = reducers of endogenous Her2 protein level, primary screen, SKBR3 breast tumor cells, AlphaScreen, ATP viability (AID 461;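 active = Her2 level under about 52% in both replicate screens, with viability over 70% of control, limit read from the data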;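 as to Her2 level: lower value means less Her2 protein in the cells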;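 as to viability: percent of carrier control wells set as 100% viability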); conditions: 18-24 h, measured here: SKBR3 viability, ATP luminescence, at 10 µM
# [2] = target: Receptor tyrosine-protein kinase erbB-2 (Homo sapiens) (UniProt P04626); experiment: as above; conditions: 18-24 h, at 10 µM, stronger effect = lower value
# Receptor tyrosine-protein kinase erbB-2 (Homo sapiens), sequence (P04626 whole entry, looked up): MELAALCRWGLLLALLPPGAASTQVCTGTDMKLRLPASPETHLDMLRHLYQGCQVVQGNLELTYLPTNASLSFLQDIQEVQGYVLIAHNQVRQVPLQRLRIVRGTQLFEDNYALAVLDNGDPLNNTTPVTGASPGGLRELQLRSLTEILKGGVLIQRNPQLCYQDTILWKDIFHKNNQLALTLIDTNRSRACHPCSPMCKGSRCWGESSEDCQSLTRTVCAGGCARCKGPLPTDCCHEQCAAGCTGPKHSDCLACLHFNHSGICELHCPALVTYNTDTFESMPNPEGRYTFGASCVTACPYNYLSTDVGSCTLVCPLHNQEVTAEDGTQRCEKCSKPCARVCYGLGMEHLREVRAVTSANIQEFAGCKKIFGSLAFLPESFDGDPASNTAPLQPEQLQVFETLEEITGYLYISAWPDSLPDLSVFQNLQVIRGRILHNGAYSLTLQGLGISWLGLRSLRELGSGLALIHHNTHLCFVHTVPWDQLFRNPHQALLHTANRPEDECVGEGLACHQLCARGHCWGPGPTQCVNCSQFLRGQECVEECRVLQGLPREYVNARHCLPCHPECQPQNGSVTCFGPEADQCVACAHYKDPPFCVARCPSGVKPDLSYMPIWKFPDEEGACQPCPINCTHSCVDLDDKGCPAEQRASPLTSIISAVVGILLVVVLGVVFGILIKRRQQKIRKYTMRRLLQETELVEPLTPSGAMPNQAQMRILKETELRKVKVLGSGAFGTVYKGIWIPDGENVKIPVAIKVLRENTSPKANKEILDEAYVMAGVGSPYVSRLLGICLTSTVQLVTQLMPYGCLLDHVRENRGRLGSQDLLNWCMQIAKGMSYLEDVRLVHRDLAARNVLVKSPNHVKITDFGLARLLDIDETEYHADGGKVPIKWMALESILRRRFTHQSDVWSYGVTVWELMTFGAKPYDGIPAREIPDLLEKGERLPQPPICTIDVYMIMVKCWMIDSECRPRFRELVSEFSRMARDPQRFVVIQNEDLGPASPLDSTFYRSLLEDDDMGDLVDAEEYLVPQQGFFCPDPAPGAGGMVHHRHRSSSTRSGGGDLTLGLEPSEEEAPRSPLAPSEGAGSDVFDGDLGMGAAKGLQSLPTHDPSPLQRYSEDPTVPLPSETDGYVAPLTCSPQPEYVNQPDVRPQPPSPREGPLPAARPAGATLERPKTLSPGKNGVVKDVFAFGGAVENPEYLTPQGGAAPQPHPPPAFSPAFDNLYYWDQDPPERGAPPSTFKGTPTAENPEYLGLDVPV
# [3] = SK-BR-3 cell growth inhibitors, pilot screen, 24 h, human (AID 572;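 active = viability at or below 10% of carrier control in both of two separate runs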;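 also: compound exposure lasted between 18 and 24 h rather than exactly 24 h; 100% = carrier-treated control wells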); conditions: SK-BR-3 viability, CellTiter-Glo luminescence, at 10 µM, stronger effect = lower value
# [4] = HUVEC growth inhibition – cell-based, human, primary screen (AID 575;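 active = viability at or below 30% in both replicate assays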;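 also: 100% = median of untreated cell wells with 0.1% DMSO on each plate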); conditions: HUVEC proliferation, CellTiter-Glo luminescence, 72 h; at 10 µM; stronger effect = lower value
# In short: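 Test system: primary human umbilical vein endothelial cells; medium: endothelial basal medium with 2% FBS plus growth supplements; dosing: 10 µM compound only; times: 72 h treatment at 37 °C; signal: CTG luminescence; read-out: % viability relative to median vehicle-well signal on each plate; control set: vehicle and MePR control wells; plate: 384-well, collagen-coated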
# [5] = growth inhibitors of H69AR lung tumor, primary screen, human, duplicate replicates (AID 580;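 active = viability at or under a set limit in both replicates, limit being median viability minus 3 SD, cut at about 48% in these data, passing the limit was not always enough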;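 also: 100% = mean luminescence of untreated wells and 0% = no signal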); conditions: H69AR lung tumor cells viability, ATP luminescence, 72 h; at 10 µM; stronger effect = lower value
# [6] = reversal of MRP1-mediated doxorubicin resistance, pilot screen, H69AR cells, doxorubicin co-treatment (AID 601;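 active = viability loss from added drug above about 55%, and viability with drug at most 40%, in both replicates, limit read from the data, passing the limit was not always enough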); conditions: CellTiter-Glo, 72 h, at 10 µM; for differential viability (reversal): stronger effect = higher value
# [7] = 384-well plate pilot, post-Golgi transport modulator project, inhibition of yeast transport mutant growth (AID 636; in the data active = inhibition above about 31%); conditions: absorbance 615 nm, about 18 h, stronger effect = higher value
# [8] = growth suppression of yeast trafficking mutant, preliminary HTS, modulators of trafficking downstream of Golgi apparatus project, 1536-format plate, OD 615 nm (AID 637); conditions: yeast transport mutant growth, absorbance 615 nm, 18 h; stronger effect = higher value
# [9] = H69AR cells + 2 uM doxorubicin, measured here: viability with 2 uM doxorubicin, stronger effect = lower value
# [10] = H69AR cells, compound alone cytotoxicity
SMILES,viability [1],Her2 level [2],viability [3],viability [4],viability [5],differential viability (reversal) ([6]; H69AR cells + 2 uM doxorubicin),"viability [6, 9]","viability [6, 10]",inhibition [7],inhibition [8]
Oc1ccc(C=Nc2cccc3ncccc23)c(O)c1,103%,84.5% (inactive),103% (inactive),80% (inactive),84.9% (inactive),-3.45% (inactive),88.3%,84.9%,-2.93% (inactive),0.81% (inactive)
COc1ccc(Cc2nnc3n2N=C(c2cc4ccccc4o2)CS3)cc1OC,77%,79.5% (inactive),77% (inactive),64.4% (inactive),35% (active),-20% (inactive),55%,35%,-7.03% (inactive),-0.67% (inactive)
Cc1csc(NC(=O)CCS(=O)(=O)c2ccc(Br)cc2)n1,99.5%,96.5% (inactive),99.5% (inactive),82.5% (inactive),73% (inactive),-2.92% (inactive),75.9%,73%,-0.81% (inactive),22.7% (inactive)
COc1cc(C(N)=O)ccc1OCc1ccccc1,86%,83.5% (inactive),86% (inactive),91.6% (inactive),98.7% (inactive),8% (inactive),90.8%,98.7%,-1.45% (inactive),-7.14% (inactive)
COc1ccc(C(=O)Nn2c(SCC(=O)NCC3CCCO3)nc3ccccc3c2=O)cc1 (stereo not given),92.5%,95% (inactive),92.5% (inactive),76.8% (inactive),83.8% (inactive),9.29% (inactive),74.5%,83.8%,-6.53% (inactive),-0.81% (inactive)
O=C(NCc1cccs1)C1CC(c2ccccc2O)=NO1 (stereo not given),74%,78.5% (inactive),74% (inactive),63.4% (inactive),104% (inactive),16.5% (inactive),87.3%,104%,-3.73% (inactive),-0.33% (inactive)
CCOC(=O)C1=C(CSc2nc(C)cc(C)c2C#N)OC(N)=C(C#N)C1c1cccs1 (stereo not given),108%,85.5% (inactive),108% (inactive),78.5% (inactive),83.1% (inactive),8.64% (inactive),74.5%,83.1%,-5.33% (inactive),0.16% (inactive)
Cn1c(C(=O)NCCC2=CCCCC2)cc2c(=O)n3ccccc3nc21,88%,98.5% (inactive),88% (inactive),95.5% (inactive),96.1% (inactive),15.7% (inactive),80.4%,96.1%,0.26% (inactive),-1.97% (inactive)
CCC(=O)N1CCc2cc(S(=O)(=O)CCC(=O)Nc3nc(C)cs3)ccc21,106%,85% (inactive),106% (inactive),90.5% (inactive),74.4% (inactive),7.69% (inactive),66.8%,74.4%,-4.8% (inactive),-5.9% (inactive)
CCC(=O)N/C(N)=N/c1nc(C)c2cc(OC)ccc2n1,131%,67.5% (inactive),131% (inactive),59.5% (inactive),80.7% (inactive),-8.64% (inactive),89.3%,80.7%,-0.13% (inactive),-5.74% (inactive)
CC(C)(C)c1ccc(O)c(N)c1,86%,93.5% (inactive),86% (inactive),106% (inactive),94.2% (inactive),-0.85% (inactive),95.1%,94.2%,-5.21% (inactive),-3.33% (inactive)
CCOc1ccc(NC(=O)CN2CCN(CC(=O)c3ccc(OCC)cc3)CC2)cc1,95%,89% (inactive),95% (inactive),77.8% (inactive),89.3% (inactive),1.23% (inactive),88.1%,89.3%,-4.87% (inactive),-2.83% (inactive)
COc1ccc(-n2cnnc2SCCC#N)cc1,106%,96.5% (inactive),106% (inactive),88.3% (inactive),106% (inactive),16.2% (inactive),89.5%,106%,-3.33% (inactive),3.71% (inactive)
Cc1ccccc1Cn1ccc(NC(=O)c2cnn3c(C(F)(F)F)cc(-c4ccco4)nc23)n1,76.5%,81% (inactive),76.5% (inactive),62.3% (inactive),60.4% (inactive),25.2% (inactive),35.3%,60.4%,-4.13% (inactive),5.9% (inactive)
c1ccc2c(c1)nc(-c1ccncc1)n1nnnc21,96.5%,99.5% (inactive),96.5% (inactive),93.5% (inactive),93.2% (inactive),8.75% (inactive),84.4%,93.2%,-6% (inactive),-0.16% (inactive)
C=CCn1c(COc2cccc(C)c2)nnc1SCC(=O)NC(=O)NCc1ccco1,108%,95% (inactive),108% (inactive),78.4% (inactive),78.2% (inactive),-3.14% (inactive),81.3%,78.2%,-5.07% (inactive),-0.48% (inactive)
CCCCCCC(=O)c1c(C)[nH]c(C(=O)OCC)c1C,98%,86.5% (inactive),98% (inactive),60.2% (inactive),92.7% (inactive),6.9% (inactive),85.8%,92.7%,-5.73% (inactive),4.03% (inactive)
CC(C)CCNC(=O)NC(=O)CSc1nnc(-c2ccccc2F)n1N,94%,108% (inactive),94% (inactive),99.9% (inactive),98.1% (inactive),6.23% (inactive),91.9%,98.1%,8.03% (inactive),14.8% (inactive)
CCOC(=O)Cc1csc(NC(=O)CSc2nnc(-c3ccncc3)n2Cc2ccco2)n1,107%,82.5% (inactive),107% (inactive),94.1% (inactive),97.6% (inactive),7.66% (inactive),89.9%,97.6%,-5.14% (inactive),5.24% (inactive)
Cc1ccc2c(c1)c1c3n2CC(=C2C(=O)OC(C)(C)OC2=O)NC3CCC1 (stereo not given),103%,73% (inactive),103% (inactive),73.1% (inactive),94.6% (inactive),9.35% (inactive),85.3%,94.6%,-4.67% (inactive),-4.59% (inactive)
CC(=O)NCc1ccc(C(=O)CSc2nnc(-c3ccncc3)n2Cc2ccccc2)o1,99.5%,92.5% (inactive),99.5% (inactive),97% (inactive),97.1% (inactive),9.33% (inactive),87.8%,97.1%,-5% (inactive),10.3% (inactive)
Cc1ccc(S(=O)(=O)CCC(=O)Nc2ccc3c(c2)OCO3)cc1,96.5%,84.5% (inactive),96.5% (inactive),92.5% (inactive),81.3% (inactive),-10.8% (inactive),92.1%,81.3%,0.95% (inactive),-2.22% (inactive)
CCC(C)(C)n1nnnc1C(c1ccc(OC)c(OC)c1)N1CCN(c2ccccc2)CC1 (stereo not given),85%,86% (inactive),85% (inactive),90.2% (inactive),88.8% (inactive),9.98% (inactive),78.9%,88.8%,-7.67% (inactive),-0.16% (inactive)
Cc1ccc2cc(C(c3nnnn3CC3CCCO3)N3CCc4ccccc4C3)c(=O)[nH]c2c1 (stereo not given),87%,82% (inactive),87% (inactive),105% (inactive),100% (inactive),-2.15% (inactive),102%,100%,-3.84% (inactive),-6.83% (inactive)
CC(=O)Nc1ccc(-c2cc3ccccc3o2)cc1,103%,89% (inactive),103% (inactive),82.4% (inactive),95.9% (inactive),12% (inactive),83.9%,95.9%,-6.44% (inactive),-5.08% (inactive)
COc1ccc(OC)c(-n2nnnc2SCC(=O)NCc2ccc3c(c2)OCO3)c1,98.5%,88% (inactive),98.5% (inactive),84.4% (inactive),93.9% (inactive),-1.01% (inactive),94.9%,93.9%,-5.87% (inactive),5.57% (inactive)
CCN1CCCC1CNCc1ccc(Cl)cc1Cl (stereo not given),92.5%,116% (inactive),92.5% (inactive),111% (inactive),104% (inactive),9.34% (inactive),94.4%,104%,0.95% (inactive),6.83% (inactive)
CC(=O)Nc1ccc(S(=O)(=O)n2cnc(C)c2)cc1,91%,93.5% (inactive),91% (inactive),102% (inactive),104% (inactive),3.98% (inactive),99.6%,104%,-0.53% (inactive),-5% (inactive)
Cc1ccc(S(=O)(=O)CC2CSc3nnc(C)c(=O)n32)cc1 (stereo not given),136%,112% (inactive),136% (inactive),125% (inactive),88% (inactive),2.67% (inactive),85.4%,88%,-5.26% (inactive),1.17% (inactive)
